Reference: article PMC3000598 (Phytochemistry letters, 2008)

Tests used:
[1] = test system: 5-LOX catalyzed LTB4 formation; test: In vitro assay for leukotriene; assay type: cell-based; conditions: Homo sapiens, Leukocyte, 10 min, read-out: IC50 5-LOX mediated LTB4 formation
Outline: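 Human venous-blood polymorphonuclear leukocytes isolated by sedimentation rate and lysis tolerance; viability checked by 0.4% trypan blue. Cells (4500 cells/mL) were incubated with the ethanol-dissolved test compound, CaCl2, A23187 and arachidonic acid for 10 min at 37 °C with shaking. The reaction was stopped with 10% HCO2H, and LTB4 was measured by competitive EIA.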

[2] = test system: COX-1; conditions: cellular as well as cell-free assays; ref Albert et al. (2002); cited from earlier work
[3] = test system: 5-LOX; conditions: cellular as well as cell-free assays; ref Albert et al. (2002); cited from earlier work

IC50 [1] [µM]	SMILES	COX-1 inhibition [2]	5-LOX inhibition [3]
5	CC(c1cc2ccccc2s1)N(O)C(N)=O (stereo not drawn) [Zileuton]	–	–
–	CC(C)=CCC[C@]1(C)[C@@H](CC=C(C)C)C[C@@]2(CC=C(C)C)C(=O)[C@]1(C(=O)C(C)C)C(=O)C(CC=C(C)C)=C2O [hyperforin]	dual COX-1/5-LOX inhibitor	dual COX-1/5-LOX inhibitor
